Measured values of several laboratories.

With `NCc1ccc(-c2nn(Cc3ccccn3)c3cccnc23)o1` the IC50 was > 46 µM (CC-LP-1; cell growth or viability, ATP luminescence).
`C(=N\Nc1cc(N/N=C/c2ccc3ccccc3n2)nc(-c2ccccc2)n1)/c1ccc2ccccc2n1` has an IC50 of 9.12 µM (BGC-823; cell growth or viability, MTT; 48 h).
With `CN1CCC(NC2CCc3[nH]c4c(C(N)=O)ccc(-c5ccccc5Cl)c4c3C2)CC1` (centres unmarked) the IC50 was 0.018 µM (BGC-823; cell growth or viability; 96 h).
With `C(=N\Nc1cc(N/N=C/c2cccc3cccnc23)nc(-c2ccccc2)n1)/c1cccc2cccnc12` the IC50 was 16.9 µM (BGC-823; cell growth or viability, MTT; 48 h).
The IC50 of `CS(=O)(=O)NCCCCN=C=S` is reported as 42.9 µM (HDFa; cell growth or viability, MTT; 24 h).
The IC50 of `Cc1cc(NS(=O)(=O)c2ccc(NC(=O)/C(C#N)=C/c3ccncc3)cc2)no1` is reported as > 200 µM (HSF; cell growth or viability, MTT; 48 h).
With `OCc1ccc(-c2nn(Cc3ccncc3)c3ccccc23)o1` the IC50 was > 46 µM (CC-LP-1; cell growth or viability, ATP luminescence).
The IC50 of `O=C(CSc1nc2ccccc2s1)N/N=C/c1ccc(OCC(=O)Nc2cccc(Cl)c2)cc1` is reported as > 100 µM (HEL 299; cell growth or viability, MTS; 72 h).
`Cc1cc(NS(=O)(=O)c2ccc(NC(=O)/C(C#N)=C/c3ccc(N4CCCC4)cc3)cc2)no1` has an IC50 of > 200 µM (HSF; cell growth or viability, MTT; 48 h).
The IC50 of `Nc1ccccc1NC(=O)c1ccc(Cn2cnc3c(Nc4ccc(Br)cc4F)ncnc32)cc1` is reported as 0.39 µM (NB-4; cell growth or viability, MTT; 72 h).
For `COc1cc([C@@H]2c3cc4c(cc3[C@@H](O[C@@H]3O[C@@H]5CO[C@@H](C)O[C@H]5[C@H](O)[C@H]3O)[C@H]3COC(=O)[C@H]23)OCO4)cc(OC)c1O`, the IC50 was > 10 µM (HEL 299; cell growth or viability, MTS; 72 h).
For `O=C(NO)c1ccc(Cn2cnc3c(Nc4cccc([N+](=O)[O-])c4)ncnc32)cc1`, the IC50 was 2.07 µM (HEL; cell growth or viability, MTT; 72 h).
With `Cc1cc2c(C(=O)O)cccc2n1-c1nc2c(c(NCc3ccccc3)n1)CCCN2` the IC50 was 0.9 µM (KMS-11; cell growth or viability; 72 h).
`CNC(=O)c1cc(Oc2ccc(NC(=O)Nc3ccc(Cl)c(C(F)(F)F)c3)cc2)ccn1` has an IC50 of 6.37 µM (SNU-449; cell growth or viability, imaging; 72 h).
For `COc1ccc(Nc2ncnc3c2ncn3Cc2ccc(C(=O)NO)cc2)cc1`, the IC50 was 0.8 µM (HEL; cell growth or viability, MTT; 72 h).
`Cc1ccc(S(=O)(=O)NC(=O)c2cc3ccccc3n2Cc2ccc(C3CC3)c3ccccc23)cc1` has an IC50 of 2.61 µM (mouse BMDM; IL-1β release, inhibitor, ELISA; LPS-stimulated).
`OCc1ccc(-c2nn(Cc3ccncc3)c3cccnc23)o1` gave an IC50 of > 46 µM (CC-LP-1; cell growth or viability, ATP luminescence).
For `CN1CCN(c2ccc(Nc3c4ccccc4nc4ccccc34)cc2)CC1`, the IC50 was 4.68 µM (SNU-449; cell growth or viability, imaging; 72 h).
The IC50 of `O=C(NO)c1ccc(Cn2cnc3c(Nc4ccc(F)c(Cl)c4)ncnc32)cc1` is reported as 3.54 µM (HEL; cell growth or viability, MTT; 72 h).
`CCC(=CCc1c(O)cc2c(c1O)C(=O)C[C@@H](c1ccc(O)cc1)O2)CC` has an IC50 of 22.8 µM (HeLa; cell growth or viability, MTT; 48 h).
`COc1cnccc1Cn1nc(-c2ccc(CO)o2)c2ccccc21` has an IC50 of > 46 µM (CC-LP-1; cell growth or viability, ATP luminescence).
`Cc1nc(Nc2ncc(C(=O)Nc3c(C)cccc3Cl)s2)cc(N2CC[C@H](O)C2)n1` has an IC50 of > 10 µM (P3HR-1; cell growth or viability, ATP luminescence; 72 h).
The IC50 of `Nc1ccccc1NC(=O)c1ccc(Cn2cnc3c(Nc4ccc(Cl)cc4)ncnc32)cc1` is reported as 0.73 µM (NB-4; cell growth or viability, MTT; 72 h).
For `COc1cccc2c1C(=O)c1c(O)c3c(c(O)c1C2=O)C[C@@](O)(C(=O)CO)C[C@@H]3O[C@H]1C[C@H](N)[C@H](O)[C@H](C)O1`, the IC50 was 22.5 µM (H69AR; cell growth or viability, MTT; 75 h).
With `COC(=O)c1cc(C(C)=NNc2nc(-c3ccc4c(c3)OCCCO4)cs2)ccc1O` the IC50 was 231 µM (HSF; cell growth or viability, MTT; 96 h).
`C(=N\Nc1cc(N/N=C/c2cccc3cccnc23)ncn1)/c1cccc2cccnc12` has an IC50 of 26.8 µM (BGC-823; cell growth or viability, MTT; 48 h).
`Cc1cc(NS(=O)(=O)c2ccc(NC(=O)/C(C#N)=C/c3ccc(N4CCOCC4)cc3)cc2)no1` has an IC50 of > 200 µM (HSF; cell growth or viability, MTT; 48 h).
With `OCc1ccc(-c2nn(Cc3ccccn3)c3ccccc23)o1` the IC50 was > 46 µM (CC-LP-1; cell growth or viability, ATP luminescence).
`O=C(CSc1nc2ccccc2s1)N/N=C/c1ccc(OCC(=O)Nc2ccc([N+](=O)[O-])cc2)cc1` has an IC50 of > 100 µM (HEL 299; cell growth or viability, MTS; 72 h).
`COc1ccc(Nc2ncnc3c2ncn3Cc2ccc(C(=O)Nc3ccccc3N)cc2)cc1` gave an IC50 of 2.44 µM (NB-4; cell growth or viability, MTT; 72 h).
With `OCc1ccc(-c2nn(Cc3cccnc3)c3ccccc23)o1` the IC50 was ~46 µM (CC-LP-1; cell growth or viability, ATP luminescence).
With `O=C(NO)c1ccc(Cn2cnc3c(Nc4ccc(Br)cc4F)ncnc32)cc1` the IC50 was 1.41 µM (NB-4; cell growth or viability, MTT; 72 h).
`CONC(=O)c1cccc2c1cc(C)n2-c1nc2c(c(NCc3ccccc3)n1)CCCN2` gave an IC50 of 2.1 µM (KMS-11; cell growth or viability; 72 h).
The IC50 of `OCc1ccc(-c2nn(Cc3ccccn3)c3cccnc23)o1` is reported as > 46 µM (CC-LP-1; cell growth or viability, ATP luminescence).
For `O=C(NO)c1ccc(Cn2cnc3c(Nc4ccc(Cl)cc4)ncnc32)cc1`, the IC50 was 0.77 µM (HEL; cell growth or viability, MTT; 72 h).
